Data reported in ChEMBL document CHEMBL4400543, “Identification and Characterization of AES-135, a Hydroxamic Acid-Based HDAC Inhibitor That Prolongs Survival in an Orthotopic Mouse Model of Pancreatic Cancer” (J Med Chem, 2019).
The source made the active and inactive calls.

Assays:
[1] = target: T1, Histone deacetylase 8 (Homo sapiens, UniProt Q9BY41); assay: Inhibition of recombinant human HDAC8 expressed in SF9 baculoviral system using FAM-labeled acetylated peptide as substrate by EMSA
T1 sequence (Q9BY41 whole entry): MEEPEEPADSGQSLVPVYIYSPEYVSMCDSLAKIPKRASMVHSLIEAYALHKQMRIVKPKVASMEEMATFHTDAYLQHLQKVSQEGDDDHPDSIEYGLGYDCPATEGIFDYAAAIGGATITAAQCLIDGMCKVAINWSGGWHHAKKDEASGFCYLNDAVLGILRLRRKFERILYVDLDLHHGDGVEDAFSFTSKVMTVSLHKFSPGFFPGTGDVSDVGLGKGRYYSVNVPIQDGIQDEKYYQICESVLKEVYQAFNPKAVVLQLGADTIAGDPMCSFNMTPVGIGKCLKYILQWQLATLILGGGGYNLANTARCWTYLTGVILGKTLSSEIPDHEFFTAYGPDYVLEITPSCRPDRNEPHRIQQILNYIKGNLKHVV
Method in brief: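 Full-length recombinant human enzyme from an Sf9 baculovirus system, in 100 mM HEPES pH 7.5 with 25 mM KCl, 0.1% BSA, 0.01% Triton X-100 and 1% DMSO. Final enzyme was 0.5 nM for HDAC3, 60 nM for HDAC6 and 5.0 nM for HDAC8. FAM-acetylated peptide was 1 μM. The read-out was product/(substrate+product) by microfluidic mobility shift, with inhibition set against DMSO and no-enzyme controls (quadruplicate). Compounds were tested at 12 threefold-spaced concentrations, and IC50 came from a four-parameter sigmoid fit.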

[2] = target: Protein deacetylase HDAC6 (Homo sapiens) (UniProt Q9UBN7); assay: Inhibition of recombinant human HDAC6 expressed in SF9 baculoviral system at 10 uM using FAM-labeled acetylated peptide as substrate by EMSA relative to control
Method in brief: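 Single-point screen at 10 μM compound, using full-length recombinant human enzyme expressed in Sf9 cells. Buffer was HEPES pH 7.5 with KCl, BSA and Triton X-100, and 1% DMSO. Final enzyme was 0.5 nM for HDAC3, 60 nM for HDAC6 and 5.0 nM for HDAC8, with 1 μM FAM-acetylated peptide. Percent inhibition was derived from the product sum ratio relative to DMSO-only (0%) and no-enzyme (100%) controls.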

[3] = target: Histone deacetylase 11 (Homo sapiens) (UniProt Q96DB2); assay: Inhibition of recombinant human HDAC11 expressed in SF9 baculoviral system at 10 uM using FAM-labeled acetylated peptide as substrate by EMSA relative to control
Method in brief: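 Full-length recombinant human HDACs from an Sf9 baculovirus system. Single-point screen at 10 μM by microfluidic mobility-shift assay with FAM-labeled acetylated peptide substrate. Buffer: 100 mM HEPES pH 7.5, 25 mM KCl, 0.1% BSA, 0.01% Triton X-100, 1% DMSO. % inhibition from product/(substrate + product) against no-inhibitor and no-enzyme controls.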

[4] = system: PC-3; assay: Cytotoxicity against human PC3 cells at 50 uM after 72 hrs by CellTiter-Blue assay; assay type: functional, cell-based
[5] = species: Homo sapiens; assay: Cytotoxicity against human D458 cells at 39 nM after 72 hrs by Presto Blue assay; assay type: functional, cell-based
Method in brief: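 D425 and D458 medulloblastoma cells in DMEM high glucose with 20% FBS, seeded at 1000 cells/well in medium with 1% FBS. Twofold dilutions from 20 μM down to 39 nM. Exposed 3 days at 37 °C. Presto Blue added about 4 h before fluorescence read (540–570 nm). IC50 from % viability versus log concentration.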

[6] = Cytotoxicity against human MRC9 cells at 50 uM after 72 hrs by CellTiter-Blue assay; assay type: cell-based
Method in brief: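 Cells in 10% FBS medium, 10 000 cells/well, treated 24 h after plating. Twofold dilution series from a 50.0 μM top dose to 0.097656 μM, in triplicate, 0.5% DMSO vehicle. 72 h at 37 °C, 5% CO2. CellTiter-Blue for 1–4 h, fluorescence 560/590 nm. IC50 by nonlinear regression.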

[7] = Drug uptake in NSG mouse serum at 20 mg/kg, ip administered as single dose and measured at 1 hr by HPLC-MS/MS analysis; assay type: ADME, organism-based; settings: read-out: Drug uptake
Method in brief: (§1)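 NSG mice given a single 20 mg/kg IP dose in Cremophor EL/EtOH (1:1, 4% final volume)/sterile saline. Tail-vein blood at 0.5, 1, 2, 4, 8 and 24 h, n = 2. Drug quantified in serum/plasma. Half-life and clearance calculated assuming 100% bioavailability.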

[8] = Drug uptake in NSG mouse serum at 20 mg/kg, ip administered as single dose and measured at 0.5 hrs by HPLC-MS/MS analysis; assay type: ADME, organism-based; settings: read-out: Drug uptake; method in brief: as §1
[9] = Drug uptake in NSG mouse serum at 20 mg/kg, ip administered as single dose and measured at 24 hrs by HPLC-MS/MS analysis; assay type: ADME, organism-based; settings: read-out: Drug uptake; method in brief: as §1
[10] = Cytotoxicity against mouse KPC monolayer cells assessed as reduction in tumor spheroid intensity after 72 hrs by Alamar Blue assay; assay type: functional, cell-based
Method in brief: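 Monolayer proliferation of STR-authenticated, mycoplasma-checked patient-derived PDAC lines and mouse KPC cells. Plated at 2000 cells/well, treated 72 h, read by alamarBlue. At least triplicate, n = 3–5.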

[11] = system: Panc1005; assay: Cytotoxicity against human Panc 10.05 cells assessed as reduction in tumor spheroid area after 72 hrs in presence of human CAF19 cells by Alamar Blue assay; assay type: functional, cell-based; settings: Panc1005, 72 h
Method in brief: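 3D spheroids of patient-derived PDAC cells (tomato red) alone or with CAF19 cells, plus CAF cultures. Imaging read-outs: area is the μ2 of objects above a tomato red intensity threshold; intensity is summed red or green pixel fluorescence after background removal. n = 3–5.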

[12] = Selectivity ratio of IC50 for human CAF19 cells to IC50 for human Pa03C cells
[13] = target: Signal transducer and activator of transcription 3 (Homo sapiens) (UniProt P40763); assay: Inhibition of STAT3 phosphorylation at Y705 residue in human BTSC 100EF cells at 1 to 10 uM after 24 hrs by Western blot method; assay type: cell-based
Method in brief: (§2)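 BTSCs dissociated to single cells and treated with drug or DMSO. Lysed in RIPA buffer with protease inhibitors. 20 μg lysate run on SDS-PAGE and transferred to nitrocellulose. Blocked in 5% milk, primary antibody overnight at 4 °C, then HRP secondary for 1 h.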

[14] = target: Signal transducer and activator of transcription 3 (Homo sapiens) (UniProt P40763); assay: Inhibition of STAT3 phosphorylation at Y705 residue in human BTSC 143EF cells at 1 to 10 uM after 24 hrs by Western blot method; assay type: cell-based; method in brief: as §2
[15] = Tmax in NSG mouse at 20 mg/kg, ip administered as single dose by HPLC-MS/MS analysis; assay type: ADME, organism-based; settings: in vivo
Method in brief: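 NSG mice received a single 20 mg/kg IP injection in Cremophor EL/EtOH (1:1, 4% final volume)/sterile saline. Tail-vein blood was taken at 0.5, 1, 2, 4, 8 and 24 h, and compound was quantified in plasma (n = 2).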

Signal transducer and activator of transcription 3 (Homo sapiens), sequence (P40763 whole entry): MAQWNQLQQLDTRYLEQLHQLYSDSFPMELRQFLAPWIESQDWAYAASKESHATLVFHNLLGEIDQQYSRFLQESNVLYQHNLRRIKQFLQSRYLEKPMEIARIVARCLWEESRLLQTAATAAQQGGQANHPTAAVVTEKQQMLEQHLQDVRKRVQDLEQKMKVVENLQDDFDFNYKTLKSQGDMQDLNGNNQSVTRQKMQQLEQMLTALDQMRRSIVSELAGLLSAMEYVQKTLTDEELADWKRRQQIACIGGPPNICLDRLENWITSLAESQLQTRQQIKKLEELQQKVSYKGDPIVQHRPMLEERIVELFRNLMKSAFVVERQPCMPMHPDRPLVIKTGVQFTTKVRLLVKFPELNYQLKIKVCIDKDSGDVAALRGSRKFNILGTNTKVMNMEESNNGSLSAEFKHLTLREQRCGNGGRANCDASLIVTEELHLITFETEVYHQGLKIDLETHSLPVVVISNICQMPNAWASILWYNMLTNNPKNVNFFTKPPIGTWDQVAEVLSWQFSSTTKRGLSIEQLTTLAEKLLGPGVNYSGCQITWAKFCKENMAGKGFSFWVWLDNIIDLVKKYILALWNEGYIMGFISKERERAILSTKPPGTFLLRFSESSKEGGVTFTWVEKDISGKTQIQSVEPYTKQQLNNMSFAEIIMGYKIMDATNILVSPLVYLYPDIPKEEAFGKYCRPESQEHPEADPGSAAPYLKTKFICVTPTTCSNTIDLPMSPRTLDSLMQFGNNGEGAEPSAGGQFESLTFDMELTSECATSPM
Histone deacetylase 11 (Homo sapiens), sequence (Q96DB2 whole entry): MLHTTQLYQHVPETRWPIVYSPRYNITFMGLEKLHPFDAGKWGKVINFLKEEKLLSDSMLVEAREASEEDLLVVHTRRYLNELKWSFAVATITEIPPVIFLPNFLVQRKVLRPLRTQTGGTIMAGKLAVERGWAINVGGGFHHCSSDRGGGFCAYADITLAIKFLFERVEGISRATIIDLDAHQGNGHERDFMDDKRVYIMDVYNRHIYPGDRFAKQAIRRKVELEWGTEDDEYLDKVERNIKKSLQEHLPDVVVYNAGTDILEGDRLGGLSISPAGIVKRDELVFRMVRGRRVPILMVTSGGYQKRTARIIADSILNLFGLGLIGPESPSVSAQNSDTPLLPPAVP
Protein deacetylase HDAC6 (Homo sapiens), sequence (Q9UBN7 whole entry): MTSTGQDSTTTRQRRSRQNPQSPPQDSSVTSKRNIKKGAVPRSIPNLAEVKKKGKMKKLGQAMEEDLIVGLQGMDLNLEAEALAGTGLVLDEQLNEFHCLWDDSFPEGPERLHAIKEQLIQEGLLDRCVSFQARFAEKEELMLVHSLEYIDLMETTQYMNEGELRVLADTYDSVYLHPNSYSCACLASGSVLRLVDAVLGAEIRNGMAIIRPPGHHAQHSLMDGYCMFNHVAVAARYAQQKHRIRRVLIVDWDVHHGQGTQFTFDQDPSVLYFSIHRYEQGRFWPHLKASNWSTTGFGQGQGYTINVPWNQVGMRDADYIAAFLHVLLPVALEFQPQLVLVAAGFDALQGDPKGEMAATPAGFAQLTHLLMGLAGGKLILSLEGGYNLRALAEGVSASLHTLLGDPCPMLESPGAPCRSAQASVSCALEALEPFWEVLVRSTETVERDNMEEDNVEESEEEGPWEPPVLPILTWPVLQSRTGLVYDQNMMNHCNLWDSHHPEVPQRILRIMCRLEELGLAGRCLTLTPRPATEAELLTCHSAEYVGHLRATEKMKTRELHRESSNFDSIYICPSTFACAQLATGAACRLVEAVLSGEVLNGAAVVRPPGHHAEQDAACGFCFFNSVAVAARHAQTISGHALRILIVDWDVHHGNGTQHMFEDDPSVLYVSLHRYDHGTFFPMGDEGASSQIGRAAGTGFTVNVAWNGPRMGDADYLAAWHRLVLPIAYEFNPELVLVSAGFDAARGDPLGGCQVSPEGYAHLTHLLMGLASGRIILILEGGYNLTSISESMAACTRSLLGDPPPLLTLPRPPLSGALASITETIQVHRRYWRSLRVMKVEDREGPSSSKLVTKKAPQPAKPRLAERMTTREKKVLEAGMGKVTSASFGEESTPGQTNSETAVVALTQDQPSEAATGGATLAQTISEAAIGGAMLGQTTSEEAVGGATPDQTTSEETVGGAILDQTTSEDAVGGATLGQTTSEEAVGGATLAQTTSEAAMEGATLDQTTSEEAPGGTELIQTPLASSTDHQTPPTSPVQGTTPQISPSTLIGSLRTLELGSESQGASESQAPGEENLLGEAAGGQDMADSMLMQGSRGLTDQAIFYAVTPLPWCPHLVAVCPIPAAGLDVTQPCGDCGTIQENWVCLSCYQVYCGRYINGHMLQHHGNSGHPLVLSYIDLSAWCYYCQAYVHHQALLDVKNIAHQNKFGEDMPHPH

CC(C)(C)c1ccc(CN(C(=O)CN(Cc2c(F)c(F)c(F)c(F)c2F)S(=O)(=O)c2ccc(F)cc2)c2ccc(C(=O)NO)cc2)cc1
IC50 [1]: > 1000 nM | inhibition [2]: 98% | inhibition [3]: 97% | Activity [4]: Active | Activity [5]: Active | Activity [6]: Non-Toxic | concentration at 1 h [7]: 5400 ng/mL | concentration at 0.5 h [8]: 7450 ng/mL | concentration at 24 h [9]: 265 ng/mL | IC50 [10]: 1300 nM | IC50 [11]: 940 nM | Ratio IC50 [12]: 5 - 6 | inhibition [13]: inactive | inhibition [14]: inactive | Tmax [15]: 30 min
